Measured values as given in the RNAGym collection of RNA variant scans (doi:10.1126/science.aae0568).
This sample holds only a part of the variants without activity.

B1: tRNA (parent)
chain: GUUCCGUUGGCGUAAUGGUAACGCGUCUCCCUCCUAAGGAGAAGACUGCGGGUUCGAGUCCCGUACGGAACG

Variants of: B1
Assay: yeast fitness relative to wild type (ratio to wild type); higher = fitter; tRNA-Arg(CCU), competitive growth, 37 C, YPD
In short: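 For this measurement, the tRNA-Arg(CCU) gene was varied by chemical synthesis at a 3% per-site mutation rate across 69 sites, and each variant was placed at the native genomic locus in Saccharomyces cerevisiae. The pooled strains went through a 24-hour competition in YPD at 37°C in six parallel replicates, with amplicons from start and end populations read by 100-nucleotide paired-end sequencing. Darwinian fitness relative to wild type followed from the change in each genotype's frequency. Genotypes needed ≥ 100 starting reads, and estimates < 0.5 were set to 0.5.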
In the case of GUUCCGUUGGCGUAAUCGUAACGAGUCUCCCCCCUAAGGAGAAGACAGCGGGUUCGAGUCCCGUACCGAACG [G17C C24A U32C U47A G67C], the yeast fitness is reported as no more than 0.5.
With GUUCCGUUGGCGUAAUCGUAACGCGUCUCCCUCCUAAGGAGAAGACUGCGGGUUUGAGUCCCCUACCGAACG [G17C C55U G63C G67C] the yeast fitness was no more than 0.5.
With GUUCCGUUGGCGUAAUCGUAACGCGUCUCCCUCCUAAGGAGAAGACUGAGGGUUCGAGUCCCGUACGGAACG [G17C C49A] the yeast fitness was 0.571.
With GUUCCGUUGGCGUAAUCGUAACGCGUCUCCCUCCUAAGGAGAAGACUGUGGGUUCGAGUCCCGUACGGAACG [G17C C49U] the yeast fitness was 0.768.
GUUCCGUUGGCGUAAUCGUAACGCGUCUCCCUCUUAAGGAGAAGACUGCGGGUUCGAGUCUCGUACAGAACG [G17C C34U C61U G67A] gave a yeast fitness of no more than 0.5.
GUUCCGUUGGCGUAAUCGUAACGGGUCUCCCUCCUAACGAGAAGACUGCGGGUUCGAGUCCCGUACGGAACG [G17C C24G G38C] showed a yeast fitness of no more than 0.5.
GUUCCGUUGGCGUAAUCGUAACGCGUCUCCCUCUUAAGGAGAAGACUGCGGGUUCGGGUCCCGUACGGAUCG [G17C C34U A57G A70U] showed a yeast fitness of 0.558.
GUUCCGUUGGCGUAAUCGUAACGCGUCUCCCUCCUAAGGAGAAGACUGUGGGUUCGAGUCGCGUAUGGAACG [G17C C49U C61G C66U] showed a yeast fitness of no more than 0.5.
GUUCCGUUGGCGUAAUCCUAAAGCGUCUCCCUCCUAAGGAGAAGACUGCGGGUUCGAGUCCCGUACGGAACG [G17C G18C C22A] showed a yeast fitness of no more than 0.5.
GUUCCGUUGGCGUAAUCGUAACGCGUCUCCCUCCUAAGGAGAAGAUUGCGGGUUCGAGUCCCGUACGGAACG [G17C C46U] gave a yeast fitness of 0.686.
GUUCCGUUGGCGUAAUCGUAACGCGUCUCCCUCCUAAGGAGAAGAAUGCGGGUUCGAGUCCCGUACGGAACG [G17C C46A] showed a yeast fitness of 0.609.
Work on GUUCCGUUGGCGUAAUCGUAACGCGUCUUCCUCCUAAGGAGAAGACUGCGGGUUCGAGUCCCGUACGGAUCG [G17C C29U A70U] yielded a yeast fitness of no more than 0.5.
For GUUCCGUUGGCGUAAUCGUAACGCGUCUCCCUCCUAAGGAGAAGACUGCGGGUUAGAGUACCGUACGGAACG [G17C C55A C60A], the yeast fitness was 0.716.
GUUCCGUUGGCGUAAUCGUAACGCGUCUCCCUCCUAAGGAGAAGAGUGCGGGUUUGAGUCCCGUACGGAACG [G17C C46G C55U] gave a yeast fitness of 0.571.
GUUCCGUUGGCGUAAUCGUAACGCGUCUCCCUCAUAAGGAGAAGACUGCGGGUUCGAGCCCCGUACGGAACG [G17C C34A U59C] showed a yeast fitness of 0.542.
GUUCCGUUGGCGUAAUCGUAACGCGUCUCCGUCCUAAGGAGCAGACUGCGGGUUCGAGUCCCGUAUGGAACG [G17C C31G A42C C66U] showed a yeast fitness of no more than 0.5.
GUUCCGUUGGCGUAAUCGUAACGCGUCUACCUCCUAAGGAGAAGAUUGCGGGUUCGAGUCCCGUACGGAACG [G17C C29A C46U] showed a yeast fitness of 0.867.
Variant GUUCCGUUGGCGUAAUCGUAACGCGUCUCGCCCCUAAGGAGAAGACUGCGGGUUCGAGUGCCAUUUGGAACG [G17C C30G U32C C60G G63A A65U C66U] has a yeast fitness of 0.544.
In the case of GUUCCGUUGGCGUAAUCGUAACGCGUUUCCCUCCUAGGGAGAAGACUGCGGGUUCGAGUCCCGUGCGGAACG [G17C C27U A37G A65G], the yeast fitness is reported as no more than 0.5.
In the case of GUUCCGUUGGCGUAAUCGUAACGGGUCUCUCUCCUAAGGAGAAGACUGCCGGUUCGAGUCCCGUACGGAACG [G17C C24G C30U G50C], the yeast fitness is reported as no more than 0.5.
In the case of GUUCCGUUGGCGUAAUCGUAACGCGUCUACCUCCUAAGGAGAAGACUGCGGGUUCGAGUCCCGUACGGAACG [G17C C29A], the yeast fitness is reported as 0.544.
In the case of GUUCCGUUGGCGUAAUCAUAACGCGUUUCCCUCCUAAGGAGAAGAUUGCGGGUUCGAAUCCCGUACGGAACG [G17C G18A C27U C46U G58A], the yeast fitness is reported as no more than 0.5.
Work on GUUCCGUUGGCGUAAUCGUAACGAGUCUCCCUCCUAAGGAGAAGACAGCGGGUUCGAGUCCCGUACCGAACG [G17C C24A U47A G67C] yielded a yeast fitness of 0.569.
For GUUCCGUUGGCGUAAUCGUAACGCGUCUCCCUACUAAGGAGAAGACUGCGGGUUCGAGUCCCGUACGGAACG [G17C C33A], the yeast fitness was no more than 0.5.
With GUUCCGUUGGCGUAAUCGUAACGCGUCUCCCUGCUAAGGAGAAGACUGCGGGUUCGAGUCCCGUACGGAACG [G17C C33G] the yeast fitness was 0.534.
GUUCCGUUGGCGUAAUCGUAACGCGUCUGCCGCCUAAAGAGAAGACUGCGGGCUCGAGUCCCGUACGGAACG [G17C C29G U32G G38A U53C] showed a yeast fitness of no more than 0.5.
For GUUCCGUUGGCGUAAUCGUAACGGGUCUCCCUCCUAAGGAGAAGAGUGCGGGUUCGAGUCCCGUACGGAACG [G17C C24G C46G], the yeast fitness was 0.519.
Variant GUUCCGUUGGCGUAAUCGUAACGCGUCUUCCACCUAAGGAGAAGAUUGCGGGUUCGAGUACCGUAGGGAACG [G17C C29U U32A C46U C60A C66G] has a yeast fitness of no more than 0.5.
Work on GUUCCGUUGGCGUAAUCGUAACGCGUCUCGCUCCUAAGGAGAAGACUGCGGGUUCGAGUCCCGUACGGAACG [G17C C30G] yielded a yeast fitness of 0.581.
Variant GUUCCGUUGGCGUAAUCGUAACGCGUCUGCCUCCUAAGAAGAAGACUGCGGGUUCGAGUCCCGUACGGAUCG [G17C C29G G39A A70U] has a yeast fitness of no more than 0.5.
GUUCCGUUGGCGUAAUCGUAACGCGUCUCCCUCAUAAGGAGAAGACUGCAGGGUCGAGUUCCGUACGGAACG [G17C C34A G50A U53G C60U] showed a yeast fitness of no more than 0.5.
GUUCCGUUGGCGUAAUCGUAACGCGUCUCCCUCCUAAGGAGAAGACUGCGGGUUUGAGUCCCGUACGGUUCG [G17C C55U A69U A70U] gave a yeast fitness of no more than 0.5.
Work on GUUCCGUUGGCGUAAUCGUAACGCGUCUCCCUUCUAAGGAGAAGACUGCGGGUUCAAGUCCCGUACGGUACG [G17C C33U G56A A69U] yielded a yeast fitness of no more than 0.5.
With GUUCCGUUGGCGUAAUCGUAACGCGUCUCCCUCCUAAGGAGAAGACUGCGGGUUGGAGUCCCGUACAGCACG [G17C C55G G67A A69C] the yeast fitness was no more than 0.5.
GUUCCGUUGGCGUAAUCGUAACGGGUCUCCCUCCUAAGGAGAAGACUCCGGGUUCGAGUCCCGUACGGAACG [G17C C24G G48C] gave a yeast fitness of no more than 0.5.
In the case of GUUCCGUUGGCGUAAUCGUAACGCGUUUCCCUCCUAAGGAGAAGACUGCGGGUUCGAGUCCCGCACGGAACG [G17C C27U U64C], the yeast fitness is reported as no more than 0.5.
For GUUCCGUUGGCGUAAUCGUAACGCGUCUCCCUCGUACGGAGAAGACUGCGGGUUCGAGUCCAGUACGGAACG [G17C C34G A37C C62A], the yeast fitness was 0.561.
